One assay concerns A549. The assay is described as follows: Antiproliferative activity against human A549 cells after 72 hrs by MTT assay. It is filed as functional, cell-based. The settings on record: A549, 72 h. An outline of the steps: (§1)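 Monolayers grown in DMEM with 10% FBS and 2 mM L-glutamine at 37 °C, 5% CO2. Cells seeded at 5000 per well on day 0. Compounds added in five 10-fold dilutions (0.01–100 µM), DMSO ≤0.1%, for 72 h. MTT absorbance converted to percentage growth versus untreated wells. IC50 by linear regression of the dose-response curve; highest concentration reported when not reached. Quadruplicate points, three experiments.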

The next assay deals with HepG2. Put plainly: Antiproliferative activity against human HepG2 cells after 72 hrs by MTT assay. Conditions: HepG2, 72 h. It is filed as functional, cell-based. A digest of the protocol:
as §1

The subject of another assay is CFPAC-1. The assay is described as follows: Antiproliferative activity against human CFPAC-1 cells after 72 hrs by MTT assay. It is filed as functional, cell-based. Conditions: CFPAC-1, 72 h. A digest of the protocol:
as §1

A further assay has as its system HeLa. Put plainly: Antiproliferative activity against human HeLa cells after 72 hrs by MTT assay. It is filed as functional, cell-based. An outline of the steps: as §1
In the next assay the test system is SW-620. The assay is described as follows: Antiproliferative activity against human SW620 cells after 72 hrs by MTT assay. It is filed as functional, cell-based. Conditions: SW-620, 72 h. An outline of the steps: as §1
Another assay has as its system WI-38. The assay is described as follows: Antiproliferative activity against human WI38 cells after 72 hrs by MTT assay. It is filed as cell-based. The settings on record: WI-38, 72 h. An outline of the steps: as §1

Regarding `O=c1nc2oc(CCCCl)c(C#CCCCCl)c2cn1Cc1cn(-c2ccc(F)cc2)nn1`, the IC50 with A549 amounted to 39.4 µM; with HepG2 it was 36.9 µM; in the assay with CFPAC-1 it was 95.8 µM; in the assay on HeLa it was 41.8 µM; in the assay with SW-620, 69.6 µM; in the assay on WI-38 it was 0.07 µM.
Regarding `O=c1nc2oc(C3CC3)cc2cn1Cc1cn(Cc2ccccc2)nn1`, the IC50 in the assay on A549 came out at 45 µM; in the assay on HepG2, 49.1 µM; in the assay with CFPAC-1, 48.5 µM; in the assay on HeLa, 50 µM; in the assay on SW-620 it was 54.7 µM; in the assay on WI-38, 29.7 µM.
On to `O=c1nc2oc(CCCCl)cc2cn1Cc1cn(-c2ccc(F)cc2)nn1`, for which the IC50 is 68.4 µM in the assay on A549; 14.6 µM with HepG2; 6.49 µM in the assay with CFPAC-1; 6.99 µM with HeLa; > 100 µM in the assay with SW-620; < 0.01 µM in the assay with WI-38.
On to `O=c1c(I)cn(Cc2cn(-c3ccccc3F)nn2)c(=O)n1Cc1cn(-c2ccccc2F)nn1`, for which the IC50 in the assay with A549 was 53.4 µM; with HepG2, 36.1 µM; in the assay on CFPAC-1, 55.9 µM; in the assay with HeLa, 49.8 µM; with SW-620, > 100 µM; in the assay with WI-38, 2.22 µM.
On to `C#CCn1c(=O)c(I)cn(Cc2cn(-c3ccc(Cl)cc3)nn2)c1=O`, for which the IC50 in the assay with A549 was found to be 4.69 µM; in the assay with HepG2, 13.1 µM; in the assay on CFPAC-1, 5.53 µM; in the assay on HeLa, 4.74 µM; with SW-620, 18.3 µM; with WI-38, 0.04 µM.
As to `O=c1[nH]c(=O)n(Cc2cn(Cc3ccccc3)nn2)cc1I`, the IC50 in the assay on A549 is > 100 µM; with HepG2, > 100 µM; with CFPAC-1 it was > 100 µM; with HeLa it was > 100 µM; with SW-620, > 100 µM; in the assay with WI-38 it was 55.2 µM.
Turning to `CCCCCCc1cc2cn(Cc3cn(Cc4ccccc4)nn3)c(=O)nc2o1`, the IC50 in the assay on A549 stood at 51 µM; in the assay on HepG2 it was 68.7 µM; in the assay on CFPAC-1 it was 67 µM; in the assay on HeLa, 59.4 µM; in the assay with SW-620, 93.5 µM; in the assay with WI-38, 62.8 µM.
For `O=c1[nH]c(=O)n(Cc2cn(-c3ccc(F)cc3)nn2)cc1I`, the IC50 with A549 is 78.8 µM; in the assay with HepG2 it was > 100 µM; in the assay with CFPAC-1, 83.7 µM; in the assay on HeLa, 7.2 µM; in the assay on SW-620, > 100 µM; in the assay with WI-38, 3.78 µM.
On to `CCCCCc1ccc(C#Cc2c(-c3ccc(CCCCC)cc3)oc3nc(=O)n(Cc4cn(Cc5ccccc5)nn4)cc23)cc1`, for which the IC50 in the assay on A549 is > 100 µM; in the assay on HepG2 it was > 100 µM; with CFPAC-1, > 100 µM; in the assay on HeLa, 73 µM; in the assay on SW-620 it was > 100 µM; with WI-38, 2.65 µM.
Regarding `O=c1nc2oc(CCCCl)cc2cn1Cc1cn(Cc2ccccc2)nn1`, the IC50 was determined as 27.9 µM with A549; 27.6 µM in the assay on HepG2; 23.5 µM in the assay on CFPAC-1; 9.58 µM in the assay with HeLa; 75.5 µM in the assay with SW-620; 5.2 µM with WI-38.
With `C#CCn1c(=O)c(I)cn(Cc2cn(-c3ccc(F)cc3)nn2)c1=O`, the IC50 was 3.06 µM in the assay with A549; 5.11 µM in the assay on HepG2; 4.21 µM in the assay with CFPAC-1; 4.5 µM in the assay with HeLa; 6.63 µM in the assay on SW-620; < 0.01 µM with WI-38.
In the case of `O=c1nc2oc(CCCCl)cc2cn1Cc1cn(-c2ccccc2F)nn1`, the IC50 with A549 is 69.8 µM; in the assay on HepG2, 79.8 µM; in the assay on CFPAC-1 it was 81.8 µM; with HeLa, 66.5 µM; in the assay on SW-620 it was > 100 µM; in the assay with WI-38 it was 76.5 µM.
For the compound `CCCCCc1ccc(C#Cc2c(-c3ccc(CCCCC)cc3)oc3nc(=O)n(Cc4cn(-c5ccccc5F)nn4)cc23)cc1`, the IC50 was 38.6 µM with A549; 72.5 µM in the assay on HepG2; > 100 µM in the assay on CFPAC-1; 9 µM in the assay with HeLa; 57.1 µM in the assay on SW-620; 7.34 µM in the assay with WI-38.
With `CCCCCCC#Cc1c(CCCCCC)oc2nc(=O)n(Cc3cn(Cc4ccccc4)nn3)cc12`, the IC50 turned out to be 21.9 µM with A549; 25.8 µM in the assay on HepG2; 27.3 µM in the assay on CFPAC-1; 23.4 µM in the assay with HeLa; 32.6 µM with SW-620; 23.4 µM in the assay on WI-38.
Turning to `O=c1nc2oc(C3CC3)c(C#CC3CC3)c2cn1Cc1cn(Cc2ccccc2)nn1`, the 50% inhibitory concentration (IC50) in the assay on A549 is 4.81 µM; in the assay with HepG2 it was 2.67 µM; with CFPAC-1 it was 4.59 µM; in the assay with HeLa, 6.51 µM; in the assay with SW-620, 9.72 µM; in the assay with WI-38 it was 0.29 µM.
Take `O=c1nc2oc(CCCCl)c(C#CCCCCl)c2cn1Cc1cn(Cc2ccccc2)nn1`: the IC50 is 26.9 µM with A549; 25.5 µM with HepG2; 32.8 µM in the assay on CFPAC-1; 25.4 µM in the assay on HeLa; 33.9 µM in the assay with SW-620; 17.6 µM with WI-38.
As to `CCCCCCc1cc2cn(Cc3cn(-c4ccccc4F)nn3)c(=O)nc2o1`, the IC50 is > 100 µM in the assay with A549; > 100 µM in the assay with HepG2; > 100 µM in the assay with CFPAC-1; > 100 µM in the assay on HeLa; > 100 µM in the assay with SW-620; 69.2 µM in the assay with WI-38.
As for `CCCCCCC#Cc1c(CCCCCC)oc2nc(=O)n(Cc3cn(-c4ccc(F)cc4)nn3)cc12`, the IC50 in the assay on A549, with HepG2, with CFPAC-1, with HeLa, with SW-620 and with WI-38 was > 100 µM each time.
Take `O=c1nc2oc(C3CC3)cc2cn1Cc1cn(-c2ccc(Cl)cc2)nn1`: the IC50 in the assay on A549 is 61 µM; in the assay on HepG2 it was > 100 µM; with CFPAC-1 it was > 100 µM; with HeLa, > 100 µM; in the assay with SW-620 it was > 100 µM; in the assay with WI-38 it was > 100 µM.
Regarding `O=c1nc2oc(CCCCl)cc2cn1Cc1cn(-c2ccc(Cl)cc2)nn1`, the IC50 in the assay on A549 is 52 µM; in the assay with HepG2 it was 89.8 µM; in the assay with CFPAC-1 it was > 100 µM; in the assay on HeLa, 60.2 µM; in the assay on SW-620, > 100 µM; with WI-38, 72.5 µM.
On to `O=c1nc2oc(C3CC3)c(C#CC3CC3)c2cn1Cc1cn(-c2ccc(Cl)cc2)nn1`, for which the IC50 in the assay on A549 is 39 µM; with HepG2, 39.2 µM; with CFPAC-1, 35.4 µM; in the assay on HeLa, 16.1 µM; in the assay with SW-620 it was 36.9 µM; in the assay on WI-38, 3.15 µM.
`CCCCCCC#Cc1c(CCCCCC)oc2nc(=O)n(Cc3cn(-c4ccc(Cl)cc4)nn3)cc12`: the IC50 in the assay on A549, in the assay with HepG2, in the assay on CFPAC-1, in the assay with HeLa, in the assay on SW-620 and in the assay with WI-38 was > 100 µM throughout.
Take `O=c1[nH]c(=O)n(Cc2cn(-c3ccc(Cl)cc3)nn2)cc1I`: the IC50 in the assay with A549 is 50.6 µM; in the assay on HepG2, > 100 µM; in the assay with CFPAC-1 it was 77.2 µM; in the assay with HeLa, 6.79 µM; in the assay with SW-620, 34.6 µM; in the assay on WI-38, < 0.01 µM.
Regarding `O=c1[nH]cc(F)c(=O)[nH]1` [FLUOROURACIL], the IC50 worked out at 2.8 µM in the assay on A549; 0.14 µM in the assay on CFPAC-1; 8.81 µM with HeLa; 0.08 µM in the assay on SW-620; 0.94 µM in the assay with WI-38.
On to `O=c1nc2oc(C3CC3)c(C#CC3CC3)c2cn1Cc1cn(-c2ccccc2F)nn1`, for which the 50% inhibitory concentration (IC50) in the assay with A549 was found to be 38.3 µM; in the assay with HepG2, 39.1 µM; in the assay with CFPAC-1, 54.5 µM; with HeLa it was 51.2 µM; in the assay with SW-620, 49.1 µM; in the assay on WI-38, 45.9 µM.
As for `C#CCn1c(=O)c(I)cn(Cc2cn(-c3ccccc3F)nn2)c1=O`, the IC50 with A549 was 56.2 µM; in the assay on HepG2, > 100 µM; in the assay on CFPAC-1, > 100 µM; with HeLa, > 100 µM; in the assay on SW-620, > 100 µM; with WI-38, 0.16 µM.
Consider `CCCCCc1ccc(C#Cc2c(-c3ccc(CCCCC)cc3)oc3nc(=O)n(Cc4cn(-c5ccc(Cl)cc5)nn4)cc23)cc1`, for which the IC50 in the assay with A549, in the assay with HepG2, with CFPAC-1, in the assay on HeLa, with SW-620 and in the assay on WI-38 was > 100 µM each time.
Regarding `O=c1c(I)cn(Cc2cn(Cc3ccccc3)nn2)c(=O)n1Cc1cn(Cc2ccccc2)nn1`, the IC50 was 41.3 µM with A549; 5.77 µM in the assay on HepG2; > 100 µM in the assay on CFPAC-1; 15.1 µM with HeLa; > 100 µM in the assay with SW-620; < 0.01 µM with WI-38.
In the case of `O=c1nc2oc(CCCCl)c(C#CCCCCl)c2cn1Cc1cn(-c2ccc(Cl)cc2)nn1`, the IC50 was > 100 µM in the assay with A549; 72.5 µM with HepG2; > 100 µM in the assay with CFPAC-1; > 100 µM in the assay on HeLa; > 100 µM in the assay with SW-620; > 100 µM in the assay with WI-38.
As to `O=c1c(I)cn(Cc2cn(-c3ccc(F)cc3)nn2)c(=O)n1Cc1cn(-c2ccc(F)cc2)nn1`, the IC50 in the assay with A549 was 78.7 µM; with HepG2, 53.5 µM; in the assay on CFPAC-1, 51.2 µM; in the assay with HeLa, 41.9 µM; in the assay on SW-620, 94.8 µM; in the assay with WI-38, < 0.01 µM.
Take `O=c1[nH]c(=O)n(Cc2cn(-c3ccccc3F)nn2)cc1I`: the 50% inhibitory concentration (IC50) was 95.1 µM in the assay with A549; > 100 µM in the assay on HepG2; > 100 µM in the assay on CFPAC-1; > 100 µM in the assay with HeLa; > 100 µM with SW-620; 73.1 µM with WI-38.

For the origin of these results see ChEMBL document CHEMBL4041520, “Novel pyrimidine-2,4-dione-1,2,3-triazole and furo[2,3-d]pyrimidine-2-one-1,2,3-triazole hybrids as potential anti-cancer agents: Synthesis, computational and X-ray analysis and biological evaluation” (Eur J Med Chem, 2017).
